Results: ChEMBL document CHEMBL1140735, “Structure-activity relationships of C6-uridine derivatives targeting plasmodia orotidine monophosphate decarboxylase” (J Med Chem, 2008)

What was measured:
CHO = assay: Cytotoxicity against CHO cells; format: cell-based; conditions: Cricetulus griseus
In short: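 CHO cells in RPMI 1640 with 10% fetal calf serum, 25 mM HEPES and gentamicin were grown to 50% confluency. Compounds from 10 mg/mL DMSO stocks were added as a serial dilution series, with DMSO-only controls. After 48 h, MTT was added for 1 h and formazan dissolved in DMSO. Absorbance at 650 nm; IC50 by nonlinear regression of dose–response.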

Plasmodium falciparum [1] = assay: Antimalarial activity against Plasmodium falciparum 3D7; format: functional, organism-based
In short: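 Parasites grown in human O+ erythrocytes in RPMI 1640 with 10% human serum and 50 µM hypoxanthine. Compounds from 10 mg/mL DMSO stocks were serially 2-fold diluted and added to culture at 2% hematocrit and 2% parasitemia. Incubation was 48 h at 37 °C under 95% N2/3% CO2/2% O2.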

[2] = Stability assessed as half life of hydrolysis; format: physicochemical
[3] = Inhibition of Plasmodium vivax ODCase
In short: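 Calorimetric assay of P. vivax ODCase: enzyme (50 or 70 nM) was mixed with inhibitor (40–250 µM) in 50 mM Tris with 1 mM DTT, and activity was started by a single OMP injection to a final 12 µM. Competitive Ki was determined. For time-dependent inactivation, 50 µM enzyme was incubated at 25 °C in Tris pH 8.0 with 37.5–75 mM inhibitor for 1–48 h, then diluted 1000-fold and assayed.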

[4] = Inhibition of Plasmodium falciparum ODCase
[5] = Inhibition of Methanobacterium thermoautotrophicum ODCase; design: species or system Methanothermobacter thermautotrophicus
[6] = test system: Methanothermobacter thermautotrophicus
Plasmodium falciparum [7] = test system: Plasmodium falciparum

Compound | IC50 (Plasmodium falciparum [1]) [µM] | IC50 (CHO) [µM] | other results
N#Cc1cc(=O)[nH]c(=O)n1[C@@H]1O[C@H](COP(=O)(O)O)[C@@H](O)[C@H]1O |  |  | half-life [2]: 5 h; Ki [3]: 62 µM
Cc1cc(=O)[nH]c(=O)n1[C@@H]1O[C@H](COP(=O)(O)O)[C@@H](O)[C@H]1O |  |  | Ki [4]: 34.1 µM; Ki [3]: 22.4 µM
[N-]=[N+]=Nc1cc(=O)[nH]c(=O)n1[C@@H]1O[C@H](COP(=O)(O)O)[C@@H](O)[C@H]1O |  |  | Ki [5]: 0.19 µM; Ki [4]: 2 µM; KI [6]: 0.63 µM; Kinact [6]: 61.2 h⁻¹; KI (Plasmodium falciparum [7]): 7.3 µM; Kinact (Plasmodium falciparum [7]): 0.35 h⁻¹
O=c1cc(I)n([C@@H]2O[C@H](CO)[C@@H](O)[C@H]2O)c(=O)[nH]1 | 6.2 | 366 | 

Now from value to compound, other results behind:

IC50 (Plasmodium falciparum [1]) [µM] | Compound | IC50 (CHO) [µM] | other results
446 | N#Cc1cc(=O)[nH]c(=O)n1[C@@H]1O[C@H](CO)[C@@H](O)[C@H]1O | > 1500 | 
> 1500 | Nc1cc(=O)[nH]c(=O)n1[C@@H]1O[C@H](CO)[C@@H](O)[C@H]1O | > 1500 | 
28.5 | CNc1cc(=O)[nH]c(=O)n1[C@@H]1O[C@H](CO)[C@@H](O)[C@H]1O | 71.9 | 
31.7 | CN(C)c1cc(=O)[nH]c(=O)n1[C@@H]1O[C@H](CO)[C@@H](O)[C@H]1O | 68.3 | 
530 | Cc1cc(=O)[nH]c(=O)n1[C@@H]1O[C@H](CO)[C@@H](O)[C@H]1O | > 1160 | 
1230 | [N-]=[N+]=Nc1cc(=O)[nH]c(=O)n1[C@@H]1O[C@H](CO)[C@@H](O)[C@H]1O | > 1500 | 
